Most compounds without a hit are left out; they make up all but 2% or so of the library.
RAD54 branch: blocks human RAD54 Holliday junction branch migration | FAM/BHQ fluorescence | inhibition, % at 10.4 µM | hit rate 0.14% among 360,000;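 active means mean normalized replicate activity at least 40 and at least half of replicates scoring 40 or more; inconclusive means only one of the two criteria met; inactive means mean below 40 and under half of replicates reaching 40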;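 further: inhibitors cause a drop in the FAM fluorescence signal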
XiGFP reactiv: reactivates the inactive X chromosome in mouse fibroblasts. activation, % at 7.58 µM. hit rate 0.055% among 360,000. XiGFP mouse fibroblasts, % GFP-positive cells imaging, 3 d; cells co-treated with 5-aza-dC sensitizer; scaled so ellipticine positive control = 100%. AID 743238;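 active means mean normalized replicate activation at least 10% and every replicate at or above 10%; inconclusive means only one of the two criteria met; inactive means mean below 10% and not all replicates reach 10%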
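Schedule: 3 d treatment, 15 min room-temperature fixation; system: 68-5-11 XiGFP fibroblast line; buffer or medium: DMEM plus 5-aza-dC sensitizer; control set: ellipticine 6 µM positive control; compound: one concentration, pinned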
PglD DTNB: PglD (C. jejuni) enzyme inhibition | purified PglD enzyme, DTNB colorimetric CoA detection | inhibition, % at 12.5 µM | hit rate 0.098% among 360,000 | AID 602405; in the data active means inhibition above about 16%, passing the limit was not always enough; inconclusive means no clear call, values can overlap the other calls
RAD52 anneal inh: RAD52 (human) annealing inhibition; recombinant RAD52 DNA annealing, FRET fluorescence; P43351; inhibition, % at 18.7 µM; hit rate 0.46% among 360,000;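 active means every replicate showing at least 50% inhibition; inconclusive means mean inhibition at least 50% but not in every replicate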
Target sequence (P43351 whole entry, looked up): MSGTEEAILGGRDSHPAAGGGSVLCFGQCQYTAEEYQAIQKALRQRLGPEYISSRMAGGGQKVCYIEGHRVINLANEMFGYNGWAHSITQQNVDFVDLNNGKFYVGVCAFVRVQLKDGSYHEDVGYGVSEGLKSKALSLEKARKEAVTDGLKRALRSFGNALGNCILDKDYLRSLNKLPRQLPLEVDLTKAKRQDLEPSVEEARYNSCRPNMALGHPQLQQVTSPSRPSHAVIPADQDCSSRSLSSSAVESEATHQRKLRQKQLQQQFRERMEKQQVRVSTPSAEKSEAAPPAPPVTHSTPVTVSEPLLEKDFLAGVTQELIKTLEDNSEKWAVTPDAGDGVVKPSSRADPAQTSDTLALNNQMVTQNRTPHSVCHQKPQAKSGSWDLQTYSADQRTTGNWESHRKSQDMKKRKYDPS
E-selectin induc: E-selectin induction on HUVECs; P16581; activation, % at 7.58 µM; hit rate 0.37% among 260,000; HUVEC E-selectin immunofluorescence imaging; normalized: neutral wells 0, TNF-alpha wells 100;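 active means mean E-selectin-positive cell signal at least 10% of the positive control, reached in at least 60% of replicates, without over 20% cell loss; inconclusive means no rule given, readout overlaps actives, possibly toxicity-flagged; inactive means the rest, including those meeting only one limit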
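material = human umbilical vein endothelial cells (HUVEC), E-selectin induction | quantity = 3,000 cells/well | medium = EGM-2 growth medium on 0.1% gelatin-coated wells | technique = immunofluorescence imaging | read-out basis = % PE-positive cells | control set = TNF-alpha positive control, DMSO neutral control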
rRNA inh HTS: selective bacterial rRNA inhibition in E. coli; GFP signal change (wild-type ribosome), % (test concentration not listed); hit rate 1.6% among 350,000; E. coli WT GFP vs humanized-ribosome RFP mutants, fluorescence, 24 h; hits give low values; DMSO median 0, no signal -100; AID 720706;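 active means significant combined selectivity score with lowered wild-type GFP, culture density cut under 30%, mutant RFP and density less affected; inactive means any of these conditions unmet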
DNA binding: binds DNA, flagging false Rad54 inhibitor hits; shares compounds with RAD54 branch; Acridine orange-DNA displacement, fluorescence polarization, 20 min; AC50, µM (doses to about 35 µM); hit rate 8% among 460; AID 651673;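 active means signal drop giving an AC50 within twice the top valid tested concentration of each sample, actives reach about 35 µM in these data; inactive means activity opposite to expected, plus the rest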;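 further: polarization loss reports compound binding to salmon sperm DNA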
PglD inh SP: confirmation of Campylobacter jejuni PglD acetyltransferase inhibitors; inhibition, % at 20 µM; shares compounds with PglD DTNB; 320 tested, under 10 active; Purified C. jejuni PglD, DTNB absorbance 412 nm;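 active means mean inhibition across replicates of at least 20% with every single replicate also at 20% or more; inconclusive means mean inhibition at least 20% but some replicate falls below 20%; inactive means mean inhibition under 20% and not all replicates reach it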;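 further: initial rate of CoA release by acetyl transfer from AcCoA to the UDP-4-amino sugar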
AID977621: wild-type E. coli growth inhibition versus H69 humanized strain – H69 mutant RFP, wild-type GFP, cherry-pick, dose response | activity change, negative = inhibition at 50 µM | fluorescence, 24 h | 1,900 tested, under 10 active | shares compounds with rRNA inh HTS;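 active means Wild-type ribosome reporter drop at least double the humanized mutant ribosome reporter drop, growth loss under a set limit; inconclusive means no clear call, values can overlap the other calls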;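 further: wild-type GFP and H69 mutant RFP strains grown together 50/50 in each well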
AID977628: E. coli growth inhibition, wild-type GFP versus h24 humanized RFP strain, dose response, h24 mutant RFP vs wild-type GFP, cherry-pick; shares compounds with rRNA inh HTS; E. coli WT GFP strain growth, fluorescence, 24 h; activity change, negative = inhibition at 50 µM; 1,900 tested, under 10 active; AID 977628;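 active means compound lowering the normal-ribosome reporter at least twice as much as the humanized-ribosome reporter, growth loss under a set limit; inconclusive means no clear call, values can overlap the other calls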;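 further: wild-type GFP and h24 humanized RFP strains co-cultured 1 to 1 per well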
Each line names hits and unclear results; the compound was inactive in the other large screens (follow-up assays come after a bar, where shown).

COc1ccc(S(=O)(=O)N(C)C[C@H]2Oc3ccc(NC(=O)c4ccncc4)cc3C(=O)N([C@@H](C)CO)C[C@H]2C)cc1	none
CCOc1ccc2[nH]c3c(NCCN(C)C)ncnc3c2c1	RAD54 branch inconclusive, RAD52 anneal inh 64.7, rRNA inh HTS -13.4 | DNA binding inactive | AID977621 inactive | AID977628 inconclusive
COc1ccccc1Nc1ncnc2c1c(C)c(C)n2CCCN(C)C	none
CC(C)C[C@H]1COc2cccc(N3CCOCC3)c2S(=O)(=O)N1	none (no result: RAD54 branch, PglD DTNB)
CCOc1ccc2[nH]c3nc(SCC(=O)NCC4CCCO4)nnc3c2c1 (stereo unspecified)	PglD DTNB 24.0 (no result: E-selectin induc) | PglD inh SP inactive
C[C@@H]1CN([C@@H](C)CO)C(=O)c2cc(NS(=O)(=O)c3ccc(Cl)cc3)ccc2O[C@@H](C)CCCCO[C@H]1CN(C)Cc1ccc2c(c1)OCO2	none (no result: E-selectin induc)
O=c1[nH]c2c(s1)C(c1ccccc1)C1C3CCC(C3)C1S2 (stereo unspecified)	none (no result: XiGFP reactiv, RAD52 anneal inh, E-selectin induc, rRNA inh HTS)
C/C=C/c1ccc([C@H]2[C@@H](CO)N3CCCCN(C(=O)Nc4cc(F)ccc4F)C[C@H]23)cc1	none
O=C(CN1CCOCC1)N1CCCCN2[C@H](CO)[C@H](c3ccc(C#Cc4ccccc4)cc3)[C@H]2C1	none
COc1ccc(N=Nc2ccc(CO)cc2)cc1	PglD DTNB 45.0 | PglD inh SP inactive
N=C1S/C(=C\c2ccco2)C(=O)N1c1nccs1	none
Nc1c(N2CCCC2)c2ccccc2oc1=O	PglD DTNB 20.5 (no result: E-selectin induc) | PglD inh SP inactive
O=C(CN(C(=O)CNC(=O)c1cccs1)c1ccc(F)cc1)NC1CCCCC1	PglD DTNB 25.2 (no result: E-selectin induc) | PglD inh SP inactive
Cc1ccc([N+](=O)[O-])c(C(=O)Nc2cccnc2Cl)c1	PglD DTNB 20.8 (no result: E-selectin induc) | PglD inh SP inactive
Cc1c(C(=O)O)sc2nc(/C=C/c3cccc(O)c3)[nH]c(=O)c12	PglD DTNB 44.9 (no result: E-selectin induc) | PglD inh SP 78.6
CCC(OC(=O)CNS(=O)(=O)c1ccccc1)C(=O)c1ccccc1 (stereo unspecified)	PglD DTNB 20.1 | PglD inh SP inactive
CC(c1ccccc1)n1c(CO)nc2ccccc21 (stereo unspecified)	PglD DTNB 67.1 | PglD inh SP inactive
COc1cccc(C(=O)N2C[C@@H]3[C@H](c4ccccc42)[C@H](CO)N3C(C)=O)c1	none
C=C(C)C(=O)Nc1cccc(C2=NOC3(C2)C[C@@H](C(N)=O)N(C(=O)C2(C)CC2)C3)c1 (stereo partly specified)	PglD DTNB 22.9 (no result: RAD52 anneal inh, rRNA inh HTS) | PglD inh SP inactive
CCC(=O)N[C@H]1C=C[C@H](CC(=O)NCC2CCCCC2)O[C@H]1CO	none
COc1cccc(Cl)c1NC(=O)N1CCN(c2cc(C)nc3ccccc23)CC1	none
N#C/C(=C/c1ccccc1)C(=O)NCc1ccccc1	none
CC(C)(C)c1cc[n+](-c2[nH]c(=O)sc2/C=N/NC([S-])=Nc2ccccc2)cc1	PglD DTNB 21.1 | PglD inh SP inactive
Cc1ccc(-c2ccc(C3[C@@H]4CN(C(=O)Nc5ccc(C(F)(F)F)cc5)C[C@H]3N4)cc2)cc1 (stereo partly specified)	none (no result: RAD54 branch, PglD DTNB)
OC(CC#CCN1CCCCC1)(c1ccccc1)c1ccccc1	PglD DTNB 27.4 (no result: E-selectin induc) | PglD inh SP inactive
C(=C/c1nccc2c1[nH]c1ccccc12)/c1ccc2c(c1)OCO2	RAD54 branch 58.5, rRNA inh HTS -37.3 | DNA binding inactive | AID977621 inactive | AID977628 inactive

Screening data as filed in PubChem.
